Key:
[1] = biological target: cAMP and cAMP-inhibited cGMP 3',5'-cyclic phosphodiesterase 10A (Homo sapiens, UniProt Q9Y233); experiment: Inhibition of human recombinant PDE10A catalytic domain assessed reduction in [3H]cAMP hydrolysis preincubated with enzyme for 5 mins prior to substrate addition measured after 20 mins by scintillation proximity assay
Method in brief: (§1)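 [3H]cAMP (40 nCi/mL, 1/3 Km) was added, then 20 min on ice (~30% turnover). Stopped with yttrium silicate SPA beads, settled 1.5 h at room temperature, CPM counted. IC50 from one-site competitive nonlinear fit, at least two independent runs.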

[2] = biological target: 3',5'-cyclic-AMP phosphodiesterase 4A (Homo sapiens, UniProt P27815); experiment: Inhibition of human recombinant PDE4A assessed reduction in [3H]cAMP hydrolysis preincubated with enzyme for 5 mins prior to substrate addition measured after 20 mins by scintillation proximity assay; method in brief: as §1
3',5'-cyclic-AMP phosphodiesterase 4A, sequence (P27815 whole entry): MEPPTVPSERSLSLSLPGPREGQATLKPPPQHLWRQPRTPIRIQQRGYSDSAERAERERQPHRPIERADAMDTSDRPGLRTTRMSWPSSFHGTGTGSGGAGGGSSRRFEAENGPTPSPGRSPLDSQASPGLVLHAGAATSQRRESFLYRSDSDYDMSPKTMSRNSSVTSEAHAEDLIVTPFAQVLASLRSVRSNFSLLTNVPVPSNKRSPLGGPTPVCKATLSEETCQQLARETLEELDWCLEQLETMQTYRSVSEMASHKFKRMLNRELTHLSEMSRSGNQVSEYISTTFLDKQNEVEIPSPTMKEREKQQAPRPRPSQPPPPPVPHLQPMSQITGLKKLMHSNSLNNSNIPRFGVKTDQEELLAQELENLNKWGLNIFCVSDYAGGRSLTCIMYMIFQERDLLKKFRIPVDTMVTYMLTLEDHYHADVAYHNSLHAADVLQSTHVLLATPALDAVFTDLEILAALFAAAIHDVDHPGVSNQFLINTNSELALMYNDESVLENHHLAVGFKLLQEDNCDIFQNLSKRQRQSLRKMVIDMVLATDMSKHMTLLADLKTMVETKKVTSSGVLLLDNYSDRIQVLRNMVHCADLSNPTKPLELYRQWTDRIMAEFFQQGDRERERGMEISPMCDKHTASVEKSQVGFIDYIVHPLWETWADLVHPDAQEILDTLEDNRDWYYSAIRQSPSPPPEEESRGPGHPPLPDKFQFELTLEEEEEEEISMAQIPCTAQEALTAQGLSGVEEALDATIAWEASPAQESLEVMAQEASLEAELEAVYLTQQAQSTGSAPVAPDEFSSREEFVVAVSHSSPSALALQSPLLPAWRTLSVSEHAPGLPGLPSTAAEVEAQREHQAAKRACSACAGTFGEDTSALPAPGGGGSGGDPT

[3] = biological target: 3',5'-cyclic-AMP phosphodiesterase 4B (Homo sapiens, UniProt Q07343); experiment: Inhibition of human recombinant PDE4B assessed reduction in [3H]cAMP hydrolysis preincubated with enzyme for 5 mins prior to substrate addition measured after 20 mins by scintillation proximity assay; method in brief: as §1
3',5'-cyclic-AMP phosphodiesterase 4B, sequence (Q07343 whole entry): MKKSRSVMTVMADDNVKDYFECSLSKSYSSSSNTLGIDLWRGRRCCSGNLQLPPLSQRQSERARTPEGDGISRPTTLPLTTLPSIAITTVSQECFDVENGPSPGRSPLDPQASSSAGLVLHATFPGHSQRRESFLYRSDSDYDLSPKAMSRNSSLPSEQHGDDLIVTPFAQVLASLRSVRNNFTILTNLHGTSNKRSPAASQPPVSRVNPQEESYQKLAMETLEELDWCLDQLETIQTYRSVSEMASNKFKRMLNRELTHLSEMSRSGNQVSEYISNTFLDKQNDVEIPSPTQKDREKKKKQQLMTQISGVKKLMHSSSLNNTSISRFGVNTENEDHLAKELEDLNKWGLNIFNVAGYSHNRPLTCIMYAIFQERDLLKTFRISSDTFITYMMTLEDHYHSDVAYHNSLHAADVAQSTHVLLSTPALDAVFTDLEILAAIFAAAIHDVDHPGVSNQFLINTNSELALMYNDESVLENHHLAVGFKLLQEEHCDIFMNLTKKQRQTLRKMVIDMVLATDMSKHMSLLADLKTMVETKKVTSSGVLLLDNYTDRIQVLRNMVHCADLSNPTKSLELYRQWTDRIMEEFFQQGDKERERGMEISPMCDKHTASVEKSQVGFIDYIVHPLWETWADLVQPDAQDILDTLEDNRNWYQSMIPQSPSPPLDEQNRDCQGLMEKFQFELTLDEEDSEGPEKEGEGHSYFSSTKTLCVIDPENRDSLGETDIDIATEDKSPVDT

[4] = biological target: cGMP-inhibited 3',5'-cyclic phosphodiesterase 3A (Homo sapiens, UniProt Q14432); experiment: Inhibition of human recombinant PDE3A assessed reduction in [3H]cAMP hydrolysis preincubated with enzyme for 5 mins prior to substrate addition measured after 20 mins by scintillation proximity assay; method in brief: as §1
cGMP-inhibited 3',5'-cyclic phosphodiesterase 3A, sequence (Q14432 whole entry): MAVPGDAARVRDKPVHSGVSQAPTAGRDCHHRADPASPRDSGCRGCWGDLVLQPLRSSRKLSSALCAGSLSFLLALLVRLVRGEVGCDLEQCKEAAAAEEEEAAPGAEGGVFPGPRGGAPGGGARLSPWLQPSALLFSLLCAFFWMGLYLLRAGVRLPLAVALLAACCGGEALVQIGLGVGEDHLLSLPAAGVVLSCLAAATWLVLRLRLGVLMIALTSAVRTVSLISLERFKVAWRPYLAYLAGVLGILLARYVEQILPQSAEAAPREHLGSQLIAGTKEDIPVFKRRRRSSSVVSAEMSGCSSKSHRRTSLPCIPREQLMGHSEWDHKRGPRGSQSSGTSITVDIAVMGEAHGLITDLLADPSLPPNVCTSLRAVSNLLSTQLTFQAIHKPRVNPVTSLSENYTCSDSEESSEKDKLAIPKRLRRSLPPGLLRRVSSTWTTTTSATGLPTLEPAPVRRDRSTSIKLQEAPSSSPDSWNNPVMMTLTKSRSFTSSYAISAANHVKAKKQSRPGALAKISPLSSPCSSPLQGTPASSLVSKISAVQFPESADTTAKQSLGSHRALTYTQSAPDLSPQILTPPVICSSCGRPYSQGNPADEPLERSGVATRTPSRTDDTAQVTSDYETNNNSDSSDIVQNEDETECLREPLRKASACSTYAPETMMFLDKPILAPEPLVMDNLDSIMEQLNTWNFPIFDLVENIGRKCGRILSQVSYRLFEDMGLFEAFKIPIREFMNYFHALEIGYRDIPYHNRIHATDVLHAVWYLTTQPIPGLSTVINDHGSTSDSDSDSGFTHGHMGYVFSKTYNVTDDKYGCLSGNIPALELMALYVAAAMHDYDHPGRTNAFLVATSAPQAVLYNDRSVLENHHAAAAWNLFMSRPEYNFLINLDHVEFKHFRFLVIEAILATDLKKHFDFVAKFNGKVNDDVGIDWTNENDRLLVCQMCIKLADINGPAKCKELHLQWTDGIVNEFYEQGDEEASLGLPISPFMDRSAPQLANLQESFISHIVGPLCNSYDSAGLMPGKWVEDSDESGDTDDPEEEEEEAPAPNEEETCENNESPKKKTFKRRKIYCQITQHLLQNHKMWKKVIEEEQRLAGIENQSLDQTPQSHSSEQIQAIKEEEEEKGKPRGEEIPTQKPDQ

[5] = biological target: cGMP-inhibited 3',5'-cyclic phosphodiesterase 3B (Homo sapiens, UniProt Q13370); experiment: Inhibition of human recombinant PDE3B assessed reduction in [3H]cAMP hydrolysis preincubated with enzyme for 5 mins prior to substrate addition measured after 20 mins by scintillation proximity assay; method in brief: as §1
cGMP-inhibited 3',5'-cyclic phosphodiesterase 3B, sequence (Q13370 whole entry): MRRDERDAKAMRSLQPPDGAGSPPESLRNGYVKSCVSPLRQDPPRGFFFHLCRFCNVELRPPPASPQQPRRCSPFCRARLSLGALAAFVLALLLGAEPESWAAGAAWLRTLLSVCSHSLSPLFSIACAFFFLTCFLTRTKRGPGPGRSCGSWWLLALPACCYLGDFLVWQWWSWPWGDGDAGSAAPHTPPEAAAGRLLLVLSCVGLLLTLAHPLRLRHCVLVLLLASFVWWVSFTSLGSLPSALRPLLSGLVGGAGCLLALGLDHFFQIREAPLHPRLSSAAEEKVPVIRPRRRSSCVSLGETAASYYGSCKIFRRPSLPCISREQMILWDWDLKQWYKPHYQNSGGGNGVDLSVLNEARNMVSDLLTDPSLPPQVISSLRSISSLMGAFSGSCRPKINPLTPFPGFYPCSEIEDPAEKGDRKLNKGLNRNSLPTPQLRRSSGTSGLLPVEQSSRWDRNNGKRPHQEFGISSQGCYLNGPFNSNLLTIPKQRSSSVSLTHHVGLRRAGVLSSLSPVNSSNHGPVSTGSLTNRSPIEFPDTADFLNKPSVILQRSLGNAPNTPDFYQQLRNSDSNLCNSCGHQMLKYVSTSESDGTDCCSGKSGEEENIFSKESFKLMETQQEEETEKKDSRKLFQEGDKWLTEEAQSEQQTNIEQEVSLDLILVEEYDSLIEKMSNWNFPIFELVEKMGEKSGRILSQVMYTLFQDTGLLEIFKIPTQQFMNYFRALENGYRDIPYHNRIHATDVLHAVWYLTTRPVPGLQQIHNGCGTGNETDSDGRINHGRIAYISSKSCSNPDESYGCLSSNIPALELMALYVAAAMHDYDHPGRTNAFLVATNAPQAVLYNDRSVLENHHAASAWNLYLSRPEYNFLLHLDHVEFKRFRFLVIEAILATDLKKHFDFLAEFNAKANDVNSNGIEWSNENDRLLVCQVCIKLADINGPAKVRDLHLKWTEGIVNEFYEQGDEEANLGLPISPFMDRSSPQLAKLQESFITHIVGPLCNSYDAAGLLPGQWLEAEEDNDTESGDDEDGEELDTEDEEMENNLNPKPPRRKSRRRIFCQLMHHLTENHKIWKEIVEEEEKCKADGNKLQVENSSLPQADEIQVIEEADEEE

cAMP and cAMP-inhibited cGMP 3',5'-cyclic phosphodiesterase 10A, sequence (Q9Y233 whole entry, the tested form may be a part): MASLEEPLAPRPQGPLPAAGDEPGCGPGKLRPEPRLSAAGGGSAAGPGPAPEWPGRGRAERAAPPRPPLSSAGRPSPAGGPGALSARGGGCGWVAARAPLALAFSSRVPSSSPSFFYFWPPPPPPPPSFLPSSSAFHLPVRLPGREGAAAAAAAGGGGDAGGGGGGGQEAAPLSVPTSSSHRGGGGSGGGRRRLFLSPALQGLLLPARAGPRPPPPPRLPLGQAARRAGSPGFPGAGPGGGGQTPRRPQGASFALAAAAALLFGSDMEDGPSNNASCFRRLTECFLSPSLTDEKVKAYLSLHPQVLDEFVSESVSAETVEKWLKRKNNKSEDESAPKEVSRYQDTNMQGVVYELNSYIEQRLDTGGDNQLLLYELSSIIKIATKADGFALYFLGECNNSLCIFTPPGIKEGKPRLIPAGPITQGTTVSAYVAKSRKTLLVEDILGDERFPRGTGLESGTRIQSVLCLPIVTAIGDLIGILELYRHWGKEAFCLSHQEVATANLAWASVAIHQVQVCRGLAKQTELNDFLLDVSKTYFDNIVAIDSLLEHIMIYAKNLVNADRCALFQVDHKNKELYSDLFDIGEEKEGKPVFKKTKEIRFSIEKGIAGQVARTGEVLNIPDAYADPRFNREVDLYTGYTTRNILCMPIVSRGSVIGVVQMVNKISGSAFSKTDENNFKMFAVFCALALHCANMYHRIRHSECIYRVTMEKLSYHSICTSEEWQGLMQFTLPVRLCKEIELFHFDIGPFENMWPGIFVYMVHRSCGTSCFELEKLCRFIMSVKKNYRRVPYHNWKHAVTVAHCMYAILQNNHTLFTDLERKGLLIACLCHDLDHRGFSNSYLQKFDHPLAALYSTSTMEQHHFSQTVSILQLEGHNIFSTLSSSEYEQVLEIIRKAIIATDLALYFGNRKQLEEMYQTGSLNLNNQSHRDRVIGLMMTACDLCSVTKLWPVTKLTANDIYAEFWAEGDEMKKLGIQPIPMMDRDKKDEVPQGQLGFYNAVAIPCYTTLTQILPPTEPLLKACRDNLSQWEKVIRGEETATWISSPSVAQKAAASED

SMILES	IC50 [1]	IC50 [2]	IC50 [3]	IC50 [4]	IC50 [5]
COc1ccc2ccc(CSc3ccc(-c4c(-c5ccncc5)cnn4C)cc3)nc2c1	0.635 µM				
COc1cccc2ccc(CNc3ccc(-c4c(-c5ccncc5)cnn4C)cc3)nc12	4.6 µM				
COc1cc2ccccc2nc1COc1ccc(-c2nn(C)cc2-c2ccncc2)cc1	0.0004 µM	3.85 µM	3.43 µM	123 µM	82.7 µM
COc1cc(COc2ccc(-c3nn(C)cc3-c3ccncc3)cc2)nc2ccccc12	0.00028 µM	2.56 µM	1.79 µM	27.5 µM	3.85 µM
COc1cccc2nc(COc3ccc(-c4nn(C)cc4-c4ccncc4)cc3)ccc12	0.06 µM				
COc1ccc2nc(COc3ccc(-c4nn(C)cc4-c4ccncc4)cc3)ccc2c1	0.00182 µM	3.37 µM	2.56 µM	78 µM	9.75 µM
COc1ccc2ccc(COc3ccc(-c4nn(C)cc4-c4ccncc4)cc3)nc2c1	0.046 µM				
COc1cccc2ccc(COc3ccc(-c4nn(C)cc4-c4ccncc4)cc3)nc12	0.0415 µM				
COc1ccc2nc(CSc3ccc(-c4nn(C)cc4-c4ccncc4)cc3)ccc2c1	0.415 µM				
COc1ccc2nc(CNc3ccc(-c4nn(C)cc4-c4ccncc4)cc3)ccc2c1	7.5 µM				
COc1cccc2ccc(CNc3ccc(-c4nn(C)cc4-c4ccncc4)cc3)nc12	10.9 µM				
COc1cc2ccccc2nc1COc1ccc(-c2c(-c3ccncc3)cnn2C)cc1	0.00024 µM	199 µM	31.5 µM	18.7 µM	16.9 µM
COc1cccc2nc(COc3ccc(-c4c(-c5ccncc5)cnn4C)cc3)ccc12	0.0814 µM				
COc1ccc2ccc(COc3ccc(-c4c(-c5ccncc5)cnn4C)cc3)nc2c1	0.095 µM				
COc1cc(CSc2ccc(-c3c(-c4ccncc4)cnn3C)cc2)nc2ccccc12	1.85 µM				

Continued by falling IC50 [1], values first:

IC50 [1]	IC50 [2]	IC50 [3]	IC50 [4]	IC50 [5]	SMILES
13.9 µM					COc1cc(CNc2ccc(-c3nn(C)cc3-c3ccncc3)cc2)nc2ccccc12
7.4 µM					COc1ccc2ccc(CNc3ccc(-c4nn(C)cc4-c4ccncc4)cc3)nc2c1
5.15 µM					COc1ccc2ccc(CNc3ccc(-c4c(-c5ccncc5)cnn4C)cc3)nc2c1
4.25 µM					COc1ccc2nc(CNc3ccc(-c4c(-c5ccncc5)cnn4C)cc3)ccc2c1
3.05 µM					COc1cccc2ccc(CSc3ccc(-c4c(-c5ccncc5)cnn4C)cc3)nc12
0.645 µM					COc1cc(CNc2ccc(-c3c(-c4ccncc4)cnn3C)cc2)nc2ccccc12
0.635 µM					COc1cccc2ccc(CSc3ccc(-c4nn(C)cc4-c4ccncc4)cc3)nc12
0.61 µM					COc1ccc2nc(CSc3ccc(-c4c(-c5ccncc5)cnn4C)cc3)ccc2c1
0.4 µM					COc1ccc2ccc(CSc3ccc(-c4nn(C)cc4-c4ccncc4)cc3)nc2c1
0.199 µM					COc1cccc2ccc(COc3ccc(-c4c(-c5ccncc5)cnn4C)cc3)nc12
0.168 µM					COc1cc(CSc2ccc(-c3nn(C)cc3-c3ccncc3)cc2)nc2ccccc12
0.00178 µM	5.6 µM	7.1 µM	1.5 µM	3 µM	COc1ccc2nc(COc3ccc(-c4c(-c5ccncc5)cnn4C)cc3)ccc2c1
0.00036 µM	4.18 µM	5.06 µM	29 µM	4.8 µM	COc1cc(COc2ccc(-c3c(-c4ccncc4)cnn3C)cc2)nc2ccccc12

From ChEMBL document CHEMBL3217426, “Synthesis and in vitro biological evaluation of pyrazole group-containing analogues for PDE10A” (Medchemcomm, 2013)
